Activity calls are given as the source filed them. No cut-off for these calls is given here.
How the values were obtained:
[1] = test system: HK-2; assay: Antiinflammatory activity in human HK2 cells assessed as suppression of cisplatin-induced TNF-alpha […] level at 4 uM by ELISA; type: functional, cell-based
Procedure, shortened: (§1)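 HK2 cells starved overnight in DMEM/F12 with 0.5% FBS, pretreated with compound 6 h, then cisplatin 20 μM added. After 24 h, cytokine protein in the culture medium was measured with human TNF-α, IL-6 or MCP-1 ELISA kits per manufacturer's instructions. Three to four independent experiments.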

[2] = test system: HK-2; assay: Antiinflammatory activity in human HK2 cells assessed as suppression of cisplatin-induced MCP-1 mRNA level at 4 uM by SYBR-green based RT-PCR analysis; type: functional, cell-based
Procedure, shortened: (§2)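 Overnight starvation of HK2 cells in DMEM/F12 with 0.5% FBS, then 6 h compound pretreatment before cisplatin 20 μM. Cells harvested after 24 h. Total RNA extracted with an RNeasy kit, and MCP-1, TNF-α or IL-6 mRNA quantified by real-time PCR. Three to four independent experiments.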

[3] = test system: HK-2; assay: Antiinflammatory activity in human HK2 cells assessed as suppression of cisplatin-induced IL-6 mRNA level at 4 uM by SYBR-green based RT-PCR analysis; type: functional, cell-based; procedure, shortened: as §2
[4] = test system: HK-2; assay: Antiinflammatory activity in human HK2 cells assessed as suppression of cisplatin-induced MCP-1 […] level at 4 uM by ELISA; type: functional, cell-based; procedure, shortened: as §1
[5] = test system: HK-2; assay: Cytotoxicity against human HK2 cells assessed as reduction in cell viability after 24 hrs by MTT assay; type: cell-based; settings: hk-2, 24 h
Procedure, shortened: (§3)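 MTT cytotoxicity read-out on HK2 cells. Medium was changed, MTT in PBS added to a final 0.5 mg/mL, and plates incubated 4 h at 37°C. Medium was then removed, formazan dissolved in DMSO, and absorbance read at 492 nm.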

[6] = test system: HK-2; assay: Antiinflammatory activity in human HK2 cells assessed as suppression of cisplatin-induced IL-6 […] level at 4 uM by ELISA; type: functional, cell-based; procedure, shortened: as §1
[7] = target: Transcription factor p65 (Homo sapiens) (UniProt Q04206); assay: Inhibition of cisplatin-induced NF-kappaB p65 phosphorylation in human HK2 cells at 4 uM by Western blot analysis; type: cell-based
Procedure, shortened: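 HK2 cells starved overnight in DMEM/F12 with 0.5% FBS, pretreated 6 h with compound, then given cisplatin 20 μM for 24 h. Lysates made in ice-cold RIPA buffer and protein measured by BCA. Run on 10% SDS-PAGE, transferred to nitrocellulose, primary antibodies 18 h at 4°C, IRDye 800 secondary 1.5 h at room temperature.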

[8] = test system: HK-2; assay: Antiinflammatory activity in human HK2 cells assessed as suppression of cisplatin-induced TNF-alpha mRNA level at 4 uM by SYBR-green based RT-PCR analysis; type: functional, cell-based; procedure, shortened: as §2
[9] = test system: HK-2; assay: Cytotoxicity against human HK2 cells assessed as reduction in cell viability at 1 to 256 uM after 24 hrs by MTT assay; type: cell-based; settings: hk-2, 24 h; procedure, shortened: as §3
[10] = test system: HK-2; assay: Protection against cisplatin-induced cell death in human HK2 cells assessed as increase in survival rate at 4 uM preincubated for 6 hrs followed by cisplatin addition measured after 24 hrs by MTT assay relative to control; type: functional; settings: read-out: Survival
Procedure, shortened: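 HK2 cells starved overnight in DMEM/F12 with 0.5% FBS, pretreated with compound for 6 h, then exposed to cisplatin (20 μM) for 24 h. Compounds from 5 mM DMSO stocks. Viability by MTT: 0.5 mg/mL final, 4 h at 37°C, formazan dissolved in DMSO, absorbance at 492 nm. Three to four independent experiments.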

[11] = test system: HK-2; assay: Protection against cisplatin-induced cell death in human HK2 cells assessed as increase in survival rate preincubated for 6 hrs followed by cisplatin addition measured after 24 hrs by MTT assay; type: functional, cell-based

Chain of Transcription factor p65 (Homo sapiens) (Q04206 whole entry): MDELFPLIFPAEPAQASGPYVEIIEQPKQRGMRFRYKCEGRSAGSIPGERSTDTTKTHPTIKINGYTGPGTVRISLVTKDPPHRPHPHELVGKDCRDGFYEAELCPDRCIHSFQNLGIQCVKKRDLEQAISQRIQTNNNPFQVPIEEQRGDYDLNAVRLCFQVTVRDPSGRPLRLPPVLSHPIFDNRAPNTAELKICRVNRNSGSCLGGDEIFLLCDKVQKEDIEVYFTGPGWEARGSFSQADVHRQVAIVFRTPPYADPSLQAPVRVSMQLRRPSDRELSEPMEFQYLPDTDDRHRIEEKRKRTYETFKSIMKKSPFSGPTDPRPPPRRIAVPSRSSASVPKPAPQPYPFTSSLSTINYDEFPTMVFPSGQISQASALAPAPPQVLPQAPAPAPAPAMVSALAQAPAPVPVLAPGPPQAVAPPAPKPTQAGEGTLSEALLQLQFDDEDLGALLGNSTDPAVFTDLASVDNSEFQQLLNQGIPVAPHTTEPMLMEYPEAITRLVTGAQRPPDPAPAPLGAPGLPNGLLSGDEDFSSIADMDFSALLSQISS

| SMILES | Activity [1] | Activity [2] | Activity [3] | Activity [4] | Activity [5] | Activity [6] | inhibition [7] | Activity [8] | Activity [9] | viability at 4 µM [10] [%] | Activity [11] |
| --- | --- | --- | --- | --- | --- | --- | --- | --- | --- | --- | --- |
| COc1ccc(C2(CNC(=O)[C@](C)(Cc3c[nH]c4ccccc34)NC(=O)Nc3ccc([N+](=O)[O-])cc3)CCCCC2)nc1 | Active | Active | Active | Active | Toxic | Active | Active | Active |  |  |  |
| Cc1ccc(CC(=O)N[C@@H](Cc2ccccc2)C(=O)NCCn2ccnc2)cc1 | Active | Active | Active | Active |  | Active | Active | Active | Non-Toxic | > 40 | Dose-dependent effect |
| O=C(Cc1ccc(F)cc1)N[C@@H](Cc1ccc(O)cc1)C(=O)NCCN1CCOCC1 |  | Active | Active |  |  |  |  | Active | Non-Toxic | > 30 | Dose-dependent effect |

From ChEMBL document CHEMBL4373631, “Design, synthesis and evaluation of PD176252 analogues for ameliorating cisplatin-induced nephrotoxicity” (Medchemcomm, 2019)
